Results reported in ChEMBL document CHEMBL1155615, “Bioactive saponins from Swartzia schomburgkii from the suriname rainforest” (J Nat Prod, 2000).
In brackets after ≈: the same amount, converted by molar mass.

Legend:
M109 = assay: Cytotoxicity against mouse M109 cells; type: functional, cell-based
Procedure, shortened: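 In vitro antitumor cytotoxicity assay using the murine Madison lung carcinoma line M-109.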

Saccharomyces cerevisiae [1] = assay: Antimicrobial activity against Saccharomyces cerevisiae J140; type: functional
Saccharomyces cerevisiae [2] = assay: Antimicrobial activity against Saccharomyces cerevisiae I353; type: functional
Saccharomyces cerevisiae [3] = assay: Antimicrobial activity against Saccharomyces cerevisiae I138; type: functional

| SMILES | IC50 (M109) [µg/mL] | IC12 (Saccharomyces cerevisiae [1]) [µg/mL] | IC12 (Saccharomyces cerevisiae [2]) [µg/mL] | IC12 (Saccharomyces cerevisiae [3]) [µg/mL] |
| --- | --- | --- | --- | --- |
| CC1(C)CC[C@]2(C(=O)O)CC[C@]3(C)C(=CC[C@@H]4[C@@]5(C)CC[C@H](O[C@@H]6O[C@H](CO)[C@@H](O)[C@H](O[C@@H]7O[C@H](CO)[C@@H](O)[C@H](O)[C@H]7O)[C@H]6O)[C@@](C)(CO)[C@@H]5CC[C@]43C)[C@@H]2C1 | 15.5 (≈ 19.4 µM) | 600 | 1000 | 400 |
| CC1(C)CC[C@]2(C(=O)O)CC[C@]3(C)C(=CC[C@@H]4[C@@]5(C)CC[C@H](O[C@@H]6O[C@H](CO)[C@@H](O)[C@H](O)[C@H]6O[C@@H]6O[C@H](CO)[C@@H](O)[C@H](O)[C@H]6O)C(C)(C)[C@@H]5CC[C@]43C)[C@@H]2C1 [ACUTOSIDE A] | 28.7 (≈ 36.7 µM) | 130 | 110 | 75 |
| CC1(C)CC[C@]2(C(=O)O)CC[C@]3(C)C(=CC[C@@H]4[C@@]5(C)CC[C@H](O[C@@H]6O[C@H](CO)[C@@H](O)[C@H](O[C@@H]7O[C@H](CO)[C@@H](O)[C@H](O)[C@H]7O)[C@H]6O[C@@H]6O[C@H](CO)[C@@H](O)[C@H](O)[C@H]6O)C(C)(C)[C@@H]5CC[C@]43C)[C@@H]2C1 [ANCHUSOSID 2] | – | 200 | 270 | 120 |
| CC1(C)CC[C@]2(C(=O)O)CC[C@]3(C)C(=CC[C@@H]4[C@@]5(C)CC[C@H](O[C@@H]6O[C@H](CO)[C@@H](O)[C@H](O)[C@H]6O)[C@@](C)(CO)[C@@H]5CC[C@]43C)[C@@H]2C1 [Hederagenin-3-O-beta-D-glucopyranoside] | – | 200 | 280 | 125 |
| CC1(C)CC[C@]2(C(=O)O)CC[C@]3(C)C(=CC[C@@H]4[C@@]5(C)CC[C@H](O[C@@H]6O[C@H](CO)[C@@H](O)[C@H](O[C@@H]7O[C@H](CO)[C@@H](O)[C@H](O)[C@H]7O)[C@H]6O[C@@H]6OC[C@@H](O)[C@H](O)[C@H]6O)C(C)(C)[C@@H]5CC[C@]43C)[C@@H]2C1 [SWARTZIATRIOSIDE] | 24.3 (≈ 26.6 µM) | 260 | 430 | 120 |
